Screening data from PubChem.
Hits are enriched below; roughly 3.5% of the tested compounds scored in any of these assays.
RGS4 block: RGS4 inhibitors, primary screen, cell-based, HEK293 M3R inducible RGS4, calcium flux | B-score at 10 µM | Regulator of G-protein signaling 4 (Homo sapiens), P49798 | hit rate 0.45% among 310,000 | Fluo-4 calcium flux; hits give high values; triggered by carbachol at its EC20;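 active means B-score, a plate-corrected calcium signal, over three deviations above library mean, with baseline fluorescence within five deviations of library mean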;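 further: RGS4 expression induced by doxycycline in cells with stable M3 receptor; B-score is computed from the integrated fluorescence ratio over baseline after carbachol; higher B-score means a larger calcium signal and so more RGS4 inhibition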
Target sequence (P49798 whole entry, looked up): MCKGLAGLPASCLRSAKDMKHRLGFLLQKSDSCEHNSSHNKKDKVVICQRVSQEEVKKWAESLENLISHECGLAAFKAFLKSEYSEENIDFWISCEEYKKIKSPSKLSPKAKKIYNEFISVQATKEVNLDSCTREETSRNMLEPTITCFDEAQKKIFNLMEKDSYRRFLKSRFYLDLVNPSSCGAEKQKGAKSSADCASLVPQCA
RGS4 act: RGS4 potentiators or activators, primary screen, cell-based, HEK293 M3R inducible RGS4, calcium flux; carbachol calcium flux Fluo4; hits give low values; B-score at 10 µM; hit rate 0.92% among 310,000; AID 463111, 2010;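 active means B-score of the integrated calcium signal more than 4 SD below the library mean, with starting fluorescence not abnormally high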;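 further: negative B-score means reduced calcium response which marks RGS4 activation or potentiation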
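Assay system: HEK293 FlpIn-TREx cells, stable M3R, doxycycline-inducible RGS4 / Probe or stimulus: carbachol, ECmax concentration / Times: overnight RGS4 induction, 30 min dye load 37 °C, 20 min compound RT / Signal: kinetic calcium fluorescence imaging with Fluo4-AM dye, 2 µM / Measure: Agonist-evoked peak-minus-minimum fluorescence over baseline, integrated ratio, B score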
MrgX1 allo act: positive allosteric modulators of MrgX1, primary screen, HEK293 cells, Fluo-4 calcium flux; FDSS; hits give high values; B-score at 10 µM; hit rate 0.63% among 310,000;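 active means plate-corrected calcium response at least 3 library SD above typical, normal starting fluorescence, not activating the receptor alone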;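 further: compound read alongside a low EC10 to EC30 dose of BAM8-22 agonist; peak minus trough fluorescence over baseline measured at the second addition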
Target sequence (Q96LB2 whole entry, looked up): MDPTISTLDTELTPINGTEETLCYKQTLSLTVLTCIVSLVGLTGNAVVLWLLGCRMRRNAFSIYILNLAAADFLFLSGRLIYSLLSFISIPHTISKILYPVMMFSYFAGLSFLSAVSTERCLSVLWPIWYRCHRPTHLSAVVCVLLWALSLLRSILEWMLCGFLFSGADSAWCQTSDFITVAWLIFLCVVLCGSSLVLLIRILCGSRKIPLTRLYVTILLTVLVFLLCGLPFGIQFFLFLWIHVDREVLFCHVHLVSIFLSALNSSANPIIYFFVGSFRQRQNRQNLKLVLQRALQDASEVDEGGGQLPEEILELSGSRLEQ
MrgX1 antagonist: antagonists of human MrgX1 receptor, primary screen, HEK293 cells, Fluo-4 calcium flux. Mas-related G-protein coupled receptor member X1 (Homo sapiens), Q96LB2. BAM8-22 antagonism; hits give low values. B-score at 10 µM. hit rate 1.3% among 310,000;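 active means calcium-response B-score plate-corrected more than 3 library SD below zero, starting fluorescence within 5 deviations, no agonist response on first addition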;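 further: peak minus trough fluorescence over baseline after final BAM8-22 challenge near maximal dose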
MrgX1 agonist: agonists of human MrgX1 receptor, primary screen, HEK293 cells, Fluo-4 calcium flux | AID 588627, 2011 | Mas-related G-protein coupled receptor member X1 (Homo sapiens), Q96LB2 | hit rate 0.44% among 310,000 | B-score at 10 µM | Fluo-4 calcium fluorescence, agonist mode; hits give high values;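 active means calcium response B-score plate-corrected fluorescence ratio at least 3 library SD, with starting fluorescence B-score inside 5 SD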
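Material: MrgX1-expressing HEK293 cells; input: 15,000 cells per well; doses: test compound given as first of three sequential additions; schedule: overnight plating before 1 h dye loading; technique: Fluo-4 NW calcium-flux fluorescence, kinetic read; evaluation: baseline-normalised fluorescence change ratio, B-scored; control set: plate-wise positive and negative controls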
RGS4 block valid: enhanced carbachol calcium response, M3R/RGS4 cells, RGS4 inhibitor project, cell-based, validation screen, HEK293 M3R/RGS4, calcium flux. shares compounds with RGS4 block. carbachol calcium Fluo-4 fluorescence; carbachol added at its EC20; 0 = buffer wells, 100 = carbachol control. calcium response, % at 10 µM. hit rate 65% among 1,700. AID 492999, 2010;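 active means duplicate-averaged calcium response above the buffer-only control mean plus 5 SD of those controls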;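 further: integrated fluorescence ratio F max minus min over baseline F0; higher response in RGS4-induced cells means RGS4 inhibition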
M3R Ca ctr: carbachol calcium response in non-induced M3R cells, confirmation, counter-screen for RGS4 inhibitor project, cell-based, HEK293 M3R; carbachol calcium Fluo-4; submaximal (EC20) carbachol stimulus; buffer wells 0%, carbachol control wells 100%; activity (percent), % at 10 µM; hit rate 20% among 1,900; shares compounds with RGS4 block; call rule not given here;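 further: RGS4 induction absent so cells express M3R without RGS4; higher means more calcium signal and flags a non-specific hit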
RGS4 inh ctr2: second counter-screen for RGS4 inhibitors: non-induced cells without carbachol. HEK293 M3R/RGS4 non-induced, Fluo-4 calcium, no carbachol; normalised: buffer wells 0%, carbachol wells 100%. shares compounds with RGS4 block. calcium response (agonist-mode artifact), % at 10 µM. AID 493001. hit rate 22% among 1,900;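 active means duplicate-averaged calcium rise in uninduced cells above buffer wells' mean plus 5 SD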
The depositor's hits bear a star; i = inactive; nt = not tested or not shown.

SMILES	RGS4 block	RGS4 act	MrgX1 allo act	MrgX1 antagonist	MrgX1 agonist	RGS4 block valid	M3R Ca ctr	RGS4 inh ctr2
O=C1Nc2ccccc2/C1=N/N=C/c1cccc(O)c1	8.9*	i	i	i	i	20%*	47%*	i
Cc1c(OCC(=O)N[C@@H](Cc2ccccc2)C(=O)O)ccc2c3c(c(=O)oc12)CCC3	i	i	i	i	i	i	i	i
O=C(c1nc2nc(-c3ccc(Cl)cc3)cc(C(F)(F)F)n2n1)N1CCOCC1	i	i	i	i	i	nt	nt	nt
CCOC(=O)C(NC(=O)c1ccccc1)(Nc1cc(C)on1)C(F)(F)F (stereo not drawn)	i	i	i	i	i	nt	nt	nt
CCCCC1=CC2=C(c3ccco3)C(=O)C(C)(OC(=O)c3ccc(OC)cc3)C(=O)C2=CN1c1ccccc1 (stereo not drawn)	i	i	i	i	i	nt	i	i
COc1ccc(-c2oc3ccccc3c2C(=O)OCc2ccc(O)cc2)cc1	i	i	i	i	i	nt	nt	nt
COc1ccc(S(=O)(=O)N2CCCOC2CNC(=O)C(=O)NC2CCCC2)cc1 (stereo not drawn)	i	i	i	i	i	i	i	i
CC1CCN(c2nc(N3CCCCC3)nc(N3CCCCC3)n2)CC1	8.7*	i	i	i	i	44%*	55%*	i
COc1ccc(/C=C/C(=O)c2ccc([N+](=O)[O-])o2)cc1	11*	i	i	i	i	25%*	32%*	i
COc1ccc(C(=O)/C=C/c2ccsc2)cc1CSCC(=O)O	5*	i	i	i	i	10%*	i	i
CCSc1nc2c(c(=O)[nH]1)C(c1ccncc1)C(C(=O)OC(C)C)=C(C)N2 (stereo not drawn)	i	i	i	i	i	nt	nt	nt
Cn1c(CC(=O)Nc2ccccc2F)nnc1SCC(=O)N1CCOCC1	i	i	i	i	i	nt	nt	nt
CCN1CCN(c2oc(COc3ccc(Cl)cc3)nc2C#N)CC1	i	i	i	i	i	nt	nt	nt
CC1CCN(CCCCOc2ccccc2Br)CC1	i	i	i	i	i	nt	nt	nt
Cc1[nH]n(-c2c(Cl)cc(Cl)cc2Cl)c(=O)c1C=Nc1ccc(S(=O)(=O)N2CCOCC2)cc1	i	i	i	i	i	i	i	i
CC1CCCCN1S(=O)(=O)c1ccc(C(=O)Nc2nnc(-c3ccncc3)o2)cc1 (stereo not drawn)	i	i	i	i	i	nt	nt	nt
O=S(=O)(Nc1nccs1)c1ccc(NCc2cc(Br)cc(Br)c2O)cc1	7.8*	i	i	i	i	6.0%*	44%*	i
CC(C)c1cc(C(C)C)c(S(=O)(=O)N2c3ccccc3[C@@]3(Br)C[C@H]4C(=O)N[C@@H](Cc5ccccc5)C(=O)N4[C@@H]23)c(C(C)C)c1	i	i	i	i	i	nt	nt	nt
CCCCCC(=O)NNC(=O)c1c(O)c2ccccc2n(CC)c1=O	i	i	i	i	i	nt	nt	nt
Cc1cc(C)c2sc(NNC(=O)c3ccc(S(=O)(=O)N4CCc5ccccc5C4)cc3)nc2c1	i	i	i	i	i	nt	i	i
COC(=O)Nc1ccc(=O)n(Cc2c(Cl)cccc2Cl)c1	i	i	i	i	i	nt	i	i
COc1cc(C2C3=C(CCCC3=O)Nc3c2c(C)nn3-c2cccc(C)c2)cc(OC)c1O (stereo not drawn)	6.3*	i	i	i	i	14%*	40%*	i
CCn1c(C)c(CS(=O)(=O)c2ccccc2)[nH]c1=O	6.7*	i	i	i	i	24%*	i	7.0%*
COc1ccc(/C=C(\CC(=O)O)c2nc3ccccc3s2)cc1O	i	i	i	i	i	nt	nt	nt
O=C(c1ccccc1)n1c(=O)cc[nH]c1=O	i	i	i	i	i	nt	nt	nt
SMILES	RGS4 block	RGS4 act	MrgX1 allo act	MrgX1 antagonist	MrgX1 agonist	RGS4 block valid	M3R Ca ctr	RGS4 inh ctr2
O=C(O)c1ccc2c(c1)C(=O)N(c1ccc(OCc3ccccc3)cc1)C2=O	i	i	i	i	i	nt	nt	nt
O=c1[nH]c(/C=C/c2cccc([N+](=O)[O-])c2)c([N+](=O)[O-])c(=O)[nH]1	i	i	i	i	i	nt	nt	nt
CCOC(=O)c1cnc2ccc(C(=O)OC)cc2c1NCCN1CCOCC1	i	i	i	i	i	nt	nt	nt
Cc1[nH]nc2c1C1(C(=O)N(Cc3ccc(Cl)cc3)c3ccccc31)C(C#N)=C(N)O2 (stereo not drawn)	i	i	i	i	i	nt	nt	nt
Cc1ccc(Nc2nc(N)c3ccccc3n2)cc1C	i	i	i	i	i	i	i	i
Cc1ccc(S(=O)(=O)NCC(=O)N(CC(=O)NCC2CCCO2)Cc2ccc(Cl)cc2)cc1 (stereo not drawn)	i	i	i	i	i	nt	nt	nt
CCc1ccc(S(=O)(=O)Nc2ccc(O)c3ccccc23)cc1	4.7*	i	i	i	i	10%*	i	i
CCOC(=O)/C(C#N)=C/c1cn(CCC(=O)O)nc1-c1ccccc1	i	i	i	i	i	i	i	i
Cc1ccc(-c2[nH]nc(N)c2N=Nc2ccccc2C)cc1	10*	i	i	i	i	i	i	i
Cc1cc(NC(=O)c2ccco2)c(=O)n(Cc2cccc(C(F)(F)F)c2)c1	i	i	i	i	i	nt	nt	nt
O=C(O)c1ccc(-c2nc3ccccc3s2)o1	i	i	i	i	i	nt	nt	nt
CC1(C)CC(=O)c2c(Cc3ccccc3)n[nH]c2C1	i	i	i	i	i	nt	nt	nt
CC1(C)CC2CC(C)(CN2CC(O)c2ccccc2)C1 (stereo not drawn)	i	i	i	i	i	nt	nt	nt
Cc1ncn(-c2ccc(C(=O)Oc3ccccc3)cn2)n1	i	i	i	i	i	nt	nt	nt
